What was measured:
Rattus norvegicus [1] = species on record: Rattus norvegicus; test: T/C value of compound was measured in rats which are treated with phenobarbital (PB); type: functional
Summary of the method: (§1)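 Rats were given water (untreated) or 0.1% sodium phenobarbital drinking solution (PB-treated) for 8 days, then fasted overnight. Agent 1.25 mmol/kg ip, then ethanol 2.0 g/kg ip 1 h later; killed 1 h after ethanol. Blood acetaldehyde by head-space GC. The value is treated/saline-control blood acetaldehyde within the same pretreatment group.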

Rattus norvegicus [2] = species on record: Rattus norvegicus; test: T/C value of compound was measured in rats which are untreated with phenobarbital (PB); type: functional; summary of the method: as §1
Rattus norvegicus [3] = species on record: Rattus norvegicus; test: The enzymatic formation of propionaldehyde from compound on inhibition with rat liver microsomes in the presence of an NADPH (treated with phenobarbital (PB)); type: functional
Summary of the method: (§2)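 Liver microsomes (100000g pellet, KCl-washed) from PB-treated or naive rats, equivalent to 500 mg liver per flask. Incubated 30 min at 37 °C with 3 mM compound, pH 7.4 phosphate, NADP+ 2.0 mM, glucose 6-phosphate 2.5 mM, G6PDH, MgCl2, nicotinamide, and 30 mM semicarbazide. Six flasks were pooled, acidified with HClO4, and propiolaldehyde read by head-space GC from 3–5 determinations.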

Rattus norvegicus [4] = species on record: Rattus norvegicus; test: Blood AcH level of compound was measured in rats which are treated with phenobarbital (PB); type: functional
Summary of the method: (§3)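 Male Sprague–Dawley rats kept 8 days on water (untreated) or 0.1% sodium phenobarbital solution (PB-treated), then fasted overnight. Test agent given at 1.25 mmol/kg ip 2 h before sacrifice, with ethanol at 2.0 g/kg ip 1 h later; saline controls. Cardiac blood was collected into 5 mM sodium azide and frozen, then acetaldehyde was read by head-space GC. Mean ± SE.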

Rattus norvegicus [5] = species on record: Rattus norvegicus; test: Blood AcH level of compound was measured in rats which are untreated with phenobarbital (PB); type: functional; summary of the method: as §3
Rattus norvegicus [6] = species on record: Rattus norvegicus; test: The enzymatic formation of propionaldehyde from compound on inhibition with rat liver microsomes in the presence of an NADPH (untreated with phenobarbital (PB)); type: functional; summary of the method: as §2
[7] = molecular target: T1, Aldehyde dehydrogenase 1A1 (Rattus norvegicus) (UniProt P51647); test: Percent inhibition of the enzyme […] was measured in rats which are treated with phenobarbital (PB); settings: concentration not given here
T1 sequence (whole entry): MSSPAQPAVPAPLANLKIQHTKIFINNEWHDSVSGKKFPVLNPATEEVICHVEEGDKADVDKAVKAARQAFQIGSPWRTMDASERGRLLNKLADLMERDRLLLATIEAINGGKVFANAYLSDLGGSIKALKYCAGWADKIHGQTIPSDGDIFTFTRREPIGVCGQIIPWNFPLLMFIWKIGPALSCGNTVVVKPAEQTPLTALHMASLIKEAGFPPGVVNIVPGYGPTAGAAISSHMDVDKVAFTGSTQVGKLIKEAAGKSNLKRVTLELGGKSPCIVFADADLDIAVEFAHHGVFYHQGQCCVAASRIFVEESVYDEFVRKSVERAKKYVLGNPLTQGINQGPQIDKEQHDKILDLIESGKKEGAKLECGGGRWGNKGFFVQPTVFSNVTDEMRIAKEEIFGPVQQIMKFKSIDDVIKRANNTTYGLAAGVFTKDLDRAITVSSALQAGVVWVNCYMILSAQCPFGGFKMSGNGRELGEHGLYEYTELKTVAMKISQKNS
Summary of the method: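 Male Sprague–Dawley rats pretreated 8 days with 0.1% sodium phenobarbital in drinking water, then fasted overnight. They received 1.25 mmol/kg ip 2 h before sacrifice and ethanol 2.0 g/kg ip at 1 h. Liver mitochondrial low-Km aldehyde dehydrogenase activity (nmol acetaldehyde oxidized/min/mg protein, Lowry protein) was compared with saline controls as % inhibition.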

Structure (SMILES) | T/C (Rattus norvegicus [1]) | T/C (Rattus norvegicus [2]) | Propioaldehyde generated (Rattus norvegicus [3]) | Blood AcH (Rattus norvegicus [4]) | Blood AcH (Rattus norvegicus [5]) | Propioaldehyde generated (Rattus norvegicus [6]) | inhibition [7]
C#CCNCc1ccccc1 [N-BENZYLPROPARGYLAMINE] | 50.3 | 18.3 | 1.16 µmol | 382 µM | 203 µM | 0.2 µmol | –
C#CCOC(C)(C)C | 1.78 | 1.77 | 0.22 µmol | 13.5 µM | 19.6 µM | – | –
C#CCOC | 1.1 | 0.95 | 0.05 µmol | – | 10.6 µM | – | –
C#CCN(C)Cc1ccccc1 [PARGYLINE] | 32.5 | 20.2 | 2.58 µmol | 247 µM | 224 µM | 0.61 µmol | –
C#CC(OC)OC | 3.17 | 0.95 | 0.05 µmol | 24.1 µM | 10.6 µM | – | 44%
C#CCN(CC#C)CC#C | 19 | 1.4 | 3.5 µmol | 144 µM | 15.4 µM | 0.25 µmol | –

Reference: ChEMBL document CHEMBL1121456, “Metabolic depropargylation and its relationship to aldehyde dehydrogenase inhibition in vivo” (1980)
